Results reported in ChEMBL document CHEMBL2406953, “Bioactive constituents of Indigofera spicata” (J Nat Prod, 2013).
Activity calls are given as the source filed them.

Key:
[1] = Chemopreventive index, ratio of IC50 for mouse Hepa1c1c7 cells to CD for quinone reductase in mouse Hepa1c1c7 cells
Mus musculus [2] = species on record: Mus musculus; test: Induction of quinone reductase in mouse Hepa1c1c7 cells; format: cell-based
How it was run: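 Phase II enzyme induction was measured in murine Hepa 1c1c7 hepatoma cells by a standard quinone reductase procedure. L-sulforaphane served as the positive control. Values are CD, the concentration that doubles quinone reductase activity, given as mean ± SD of three independent experiments.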

[3] = Cytotoxicity against mouse Hepa-1c1c7 cells; format: functional, cell-based
[4] = Cytotoxicity against human CCD-112CoN cells by SRB assay; format: cell-based
How it was run: (§1)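 Normal colon CCD-112CoN cells tested by SRB assay alongside HT-29; IC50 (50% growth inhibition) as mean ± SD of triplicate; paclitaxel positive control; fold selectivity = IC50 in CCD-112CoN divided by IC50 in HT-29.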

HT-29 [5] = test: Cytotoxicity against human HT-29 cells after 72 hrs by SRB assay; format: functional, cell-based; details: HT-29, 72 h
How it was run: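 HT-29 colon cancer cells, sulforhodamine B assay, 72 h; paclitaxel positive control; IC50 defined as concentration inhibiting 50% cell growth, mean ± SD from a triplicate.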

[6] = Selectivity ratio of IC50 for human CCD-112CoN cells to IC50 for human HT29 cells; format: ADME, cell-based, HT-29; details: CCD-112CoN cells versus HT29 cells, read-out: Ratio IC50
How it was run: as §1

Mus musculus [7] = test: Toxicity in immunodeficient NCr nu/nu mouse at 0.5 to 2 mg/kg, ip qd; format: organism-based; design: dose 0.5-2 mg/kg, route intraperitoneal; details: in vivo
HT-29 [8] = test: Antitumor activity against human HT-29 cells in hollow fiber implanted in immunodeficient NCr nu/nu mouse assessed as reduction in cell growth at 0.5 to 2 mg/kg, ip qd
Mus musculus [9] = test: Toxicity in immunodeficient NCr nu/nu mouse at 5 to 30 mg/kg, ip qd; format: organism-based; design: dose 5-30 mg/kg, route intraperitoneal; details: in vivo
How it was run: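 Female NCr nu/nu mice with ip and sc hollow fibers (HT-29, MCF-7, MDA-MB-435 cells) given compound in 30% cyclodextrin ip once daily at 5, 10, 15, 30 mg/kg; bortezomib 1 mg/kg ip daily in 30% cyclodextrin as positive control; lethality monitored after each injection.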

Raji [10] = test: Cytotoxicity against human Raji cells after 72 hrs by MTS assay; format: functional, cell-based
How it was run: (§2)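 697 (DSMZ) and Raji (ATCC) cells at 200,000 cells/mL; compounds from 2 mM DMSO stock, diluted in 10% DMSO, eight three-fold dilutions giving final 10 to 0.005 µM plus 0; final DMSO 0.5%; vincristine sulfate 25 nM positive control. Quadruplicate wells, 48 and 72 h, 37°C, 5% CO2; MTS read-out; IC50 = 50% growth inhibition, mean ± SD of three independent experiments.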

Raji [11] = test: Cytotoxicity against human Raji cells after 48 hrs by MTS assay; format: functional, cell-based
How it was run: as §2

697 [12] = test: Cytotoxicity against human 697 cells after 48 hrs by MTS assay; format: functional, cell-based; details: Homo sapiens, 697, 48 h
How it was run: as §2

MDA-MB-435 = test: Antitumor activity against human MDA-MB-435 cells in hollow fiber implanted in immunodeficient NCr nu/nu mouse assessed as reduction in cell growth at 2 mg/kg, ip qd; format: functional; design: scale not given: the % may be the effect or the level left; details: route intraperitoneal
697 [13] = test: Cytotoxicity against human 697 cells after 72 hrs by MTS assay; format: functional, cell-based; details: Homo sapiens, 697, 72 h
How it was run: as §2

697 [14] = test: Induction of cell death in human 697 cells at 10 uM after 48 to 72 hrs using propidium iodide staining by flow cytometry; format: functional
How it was run: (§3)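 697 cells at 200,000 cells/mL treated at final 10, 1.11, 0.123, 0.014, 0 µM (from 2 mM stock, 10% DMSO dilutions, final DMSO 0.5%) for 48 and 72 h; vincristine 25 and 5 nM positive control. Same dilutions run in parallel by MTS and by propidium iodide: cells pelleted, resuspended in PI/PBS, 15 min dark at room temperature, flow cytometry; three independent experiments.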

697 [15] = test: Cytostatic activity against human 697 cells assessed as reduction in cell viability at 0.014 to 10 uM after 48 to 72 hrs by MTS assay; format: functional, cell-based
How it was run: as §3

Structure (SMILES) | Ratio [1] | CD (Mus musculus [2]) [µM] | IC50 [3] [µM] | further results
COc1ccc2c(c1/C=C/C(C)(C)O)O[C@H](c1ccccc1)CC2=O | 11.3 | 4.2 | 47.4 | –
COc1ccc2c(c1/C=C/C(C)(C)OC)O[C@H](c1ccccc1)CC2=O | 5.9 | 8.3 | 49 | –
COc1cc2c(c3c1C(=O)C[C@@H](c1ccccc1)O3)[C@H]1[C@@H](O2)OC(C)(C)[C@@H]1OC(C)=O (stereo in doubt; 2) [listing 1 of 2 here] | 376.7 | – | 63.9 | –
COc1cc2c(c3c1C(=O)C[C@@H](c1ccccc1)O3)[C@H]1[C@@H](O2)OC(C)(C)[C@@H]1OC(C)=O (stereo in doubt; 2) [listing 2 of 2 here] | – | 0.2 | – | –
COc1cc2c(c3c1C(=O)C[C@@H](c1ccccc1)O3)[C@H]1[C@@H](O2)OC(C)(C)[C@@H]1OC(C)=O (stereo in doubt; 5) | – | > 10 | – | –
COc1ccc2c(c1C1=COC(C)(C)C1=O)O[C@H](c1ccccc1)CC2=O [(2S)-2,3-DIHYDROTEPHROGLABRIN] | 3.6 | 6.4 | 23.1 | –
CC1(C)O[C@@H]2Oc3ccc(C(=O)/C=C/c4ccccc4)c(O)c3[C@@H]2[C@H]1O [(+)-TEPHROSONE] | 9.9 | 3.8 | 37.6 | –
C[S@+]([O-])CCCCN=C=S [L-SULFORAPHANE] | 23.9 | 0.5 | 12.1 | –
CC(=O)O[C@H]1C(=O)[C@@]2(C)[C@H]([C@H](OC(=O)c3ccccc3)[C@]3(O)C[C@H](OC(=O)[C@H](O)[C@@H](NC(=O)c4ccccc4)c4ccccc4)C(C)=C1C3(C)C)[C@]1(OC(C)=O)CO[C@@H]1C[C@@H]2O [PACLITAXEL] | – | – | – | IC50 [4]: 23 µM; IC50 (HT-29 [5]): 0.0006 µM; selectivity ratio [6]: 38300
C=C(C)[C@H]1Cc2c(ccc3c2O[C@@H]2COc4cc(OC)c(OC)cc4[C@]2(O)C3=O)O1 [ROTENOLONE] | 0.6 | 0.4 | 0.2 | IC50 [4]: 102 µM; IC50 (HT-29 [5]): 0.1 µM; Activity (Mus musculus [7]): Non-toxic; Activity (HT-29 [8]): inactive; Activity (Mus musculus [9]): Toxic; IC50 (Raji [10]): 2.4 µM; IC50 (Raji [11]): 5.6 µM; IC50 697 [12]: 0.7 µM; Activity (MDA-MB-435): 20%; IC50 697 [13]: 0.5 µM; selectivity ratio [6]: 1020
C=C(C)[C@H]1Cc2c(ccc3c2O[C@@H]2COc4cc(OC)c(OC)cc4[C@@H]2C3=O)O1 [ROTENONE] | 0.9 | 0.8 | 0.7 | IC50 [4]: > 127 µM; IC50 (Raji [10]): 1.1 µM; IC50 (Raji [11]): 4.2 µM; IC50 697 [12]: 0.3 µM; IC50 697 [13]: 0.3 µM; selectivity ratio [6]: > 423
COc1cc2c(c(O)c1C(=O)/C=C/c1ccccc1)[C@H]1[C@@H](O2)OC(C)(C)[C@@H]1OC(C)=O [TEPHROPURPURIN] | 23.9 | 0.8 | 18.1 | –
COc1cc2c(cc1OC)[C@]1(O)C(=O)c3ccc4c(c3O[C@@H]1CO2)C=CC(C)(C)O4 [TEPHROSIN] | 35.3 | 0.4 | 13.9 | Activity 697 [14]: 24%; IC50 (HT-29 [5]): > 10 µM; IC50 (Raji [10]): > 10 µM; IC50 (Raji [11]): > 10 µM; Activity 697 [15]: Active; IC50 697 [12]: 5.4 µM; IC50 697 [13]: 9 µM
